Results as given in ChEMBL document CHEMBL1138564, “Microwave-induced synthesis and anti-microbial activities of 7,10,11,12-tetrahydrobenzo[c]acridin-8(9H)-one derivatives” (2009).
Values after ≈ are worked out from the molar mass of the structure shown. Active and inactive are the calls of the source. No cut-off for these calls is given here.

Tests used:
Klebsiella aerogenes = test: Antimicrobial activity against Klebsiella aerogenes NCIM 2239 after 24 hrs by serial dilution method; format: functional; conditions: NCIM 2239, 24 h
Method in brief: (§1)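 Broth dilution MIC in nutrient broth, run only for organisms found sensitive in disc diffusion. Compounds are two-fold serially diluted in 1 ml sterile broth per tube, spanning 3.9 to 1000. Inoculated tubes are incubated at 37 °C for 24 h.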

Trichoderma viride [1] = test: Antimicrobial activity against Trichoderma viride NCIM 1195 after 72 hrs by serial dilution method; format: functional; conditions: NCIM 1195, 72 h
Method in brief: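 MIC by broth dilution in Sabouraud's dextrose broth, run only on fungi found sensitive in the disc assay. Twofold serial dilutions were made in 1 ml broth per tube, covering 3.9 to 1000. Inoculated tubes were incubated at 27 °C for 72 h.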

Aspergillus niger [2] = test: Antimicrobial activity against Aspergillus niger NCIM 902 after 72 hrs by serial dilution method; format: functional; conditions: NCIM 1196, 72 h, in the assay text read “NCIM 1196” for “NCIM 902”
Method in brief: (§2)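 MIC by broth dilution in Sabouraud's dextrose broth, only for fungi sensitive in disc diffusion. Two-fold serial dilutions of compounds are made in 1 ml broth per tube, range 3.9 to 1000. Inoculated tubes are incubated at 27 °C for 72 h.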

Salmonella typhimurium = test: Antimicrobial activity against Salmonella Typhimurium NCIM 2501 after 24 hrs by serial dilution method; format: functional, Salmonella enterica subsp. enterica serovar Typhimurium; conditions: Salmonella enterica, NCIM 2501, 24 h
Staphylococcus = test: Antimicrobial activity against Staphylococcus albus NCIM 2178 after 24 hrs by serial dilution method; format: functional; conditions: NCIM 2178, 24 h
Aspergillus fumigatus [3] = test: Antimicrobial activity against Aspergillus fumigatus NCIM 902 at 500 ug/disk after 72 hrs by disk diffusion method; format: functional
Method in brief: (§3)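 Disc diffusion on Sabouraud's dextrose agar. 100 µl of fungal suspension at 10⁶ CFU/ml is spread on the plate. Discs carry test compounds at two loadings in DMSO; DMSO alone is the negative control. Clotrimazole disc is the positive reference. Plates are incubated at 27 °C for 72 h, and the zone of inhibition diameter is measured.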

Aspergillus niger [4] = test: Antimicrobial activity against Aspergillus niger NCIM 902 at 500 ug/disk after 72 hrs by disk diffusion method; format: functional; conditions: NCIM 1196, 72 h, in the assay text read “NCIM 1196” for “NCIM 902”, read-out: DIZ; method in brief: as §3
Pseudomonas aeruginosa [5] = test: Antimicrobial activity against Pseudomonas aeruginosa NCIM 2200 after 24 hrs by serial dilution method; format: functional; conditions: NCIM 2200, 24 h; method in brief: as §1
Trichoderma viride [6] = test: Antimicrobial activity against Trichoderma viride NCIM 1195 at 500 ug/disk after 72 hrs by disk diffusion method; format: functional; conditions: for zone of inhibition at 500 µg/disc: NCIM 1195, 72 h, read-out: DIZ
Method in brief: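 Fungal disc diffusion. 100 µl of suspension at 10⁶ CFU/ml was spread on Sabouraud's dextrose agar. Discs carrying test compound in DMSO were applied, with a DMSO-only disc as negative control. Plates were incubated at 27 °C for 72 h, and the zone of inhibition diameter was measured.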

Lipomyces lipofer [7] = test: Antimicrobial activity against Lipomyces lipofer NCIM 3252 at 500 ug/disk after 72 hrs by disk diffusion method; format: functional; conditions: for zone of inhibition at 500 µg/disc: NCIM 3252, 72 h, read-out: DIZ; method in brief: as §3
Bacillus cereus [8] = test: Antimicrobial activity against Bacillus cereus NCIM 2155 after 24 hrs by serial dilution method; format: functional; conditions: NCIM 2155, 24 h; method in brief: as §1
Bacillus cereus [9] = test: Antimicrobial activity against Bacillus cereus NCIM 2155 at 500 ug/disk after 24 hrs by disk diffusion method; format: functional; conditions: for zone of inhibition at 500 µg/disc: NCIM 2155, 24 h, read-out: DIZ
Method in brief: (§4)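 Disc diffusion on Mueller–Hinton agar. 100 µl of bacterial suspension at 10⁸ CFU/ml is spread on the plate. Discs carry test compounds at two loadings, dissolved in DMSO; DMSO alone serves as negative control. Ofloxacin disc is the positive reference. Plates are incubated at 37 °C for 24 h, and the inhibition zone diameter is measured.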

Proteus vulgaris [10] = test: Antimicrobial activity against Proteus vulgaris NCIM 2027 after 24 hrs by serial dilution method; format: functional; conditions: NCIM 2027, 24 h; method in brief: as §1
Bacillus subtilis = test: Antimicrobial activity against Bacillus subtilis NCIM 2063 after 24 hrs by serial dilution method; format: functional; conditions: NCIM 2063, 24 h; method in brief: as §1
Aspergillus parasiticus = test: Antimicrobial activity against Aspergillus parasiticus NCIM 904 at 500 ug/disk after 72 hrs by disk diffusion method; format: functional; conditions: NCIM 904, 72 h, read-out: DIZ; method in brief: as §3
Aspergillus niger [11] = test: Antimicrobial activity against Aspergillus niger NCIM 902 at 1000 ug/disk after 72 hrs by disk diffusion method; format: functional; conditions: NCIM 1196, 72 h, in the assay text read “NCIM 1196” for “NCIM 902”, read-out: DIZ; method in brief: as §3
Pseudomonas aeruginosa [12] = test: Antimicrobial activity against Pseudomonas aeruginosa NCIM 2200 at 500 ug/disk after 24 hrs by disk diffusion method; format: functional; conditions: for zone of inhibition at 500 µg/disc: NCIM 2200, 24 h, read-out: DIZ
Method in brief: (§5)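 Disc diffusion. 100 µl of bacterial suspension at 10⁸ CFU/ml was spread on Mueller–Hinton agar. Discs loaded with test compound dissolved in DMSO were placed on the lawn, with a DMSO-only disc as negative control. Plates were incubated at 37 °C for 24 h, and the inhibition zone diameter was measured.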

Lipomyces lipofer [13] = test: Antimicrobial activity against Lipomyces lipofer NCIM 3252 after 72 hrs by serial dilution method; format: functional; conditions: NCIM 3252, 72 h; method in brief: as §2
[14] = test system: Rhodococcus corynebacterioides; test: Antimicrobial activity against Corynebacterium rubrum NCIM 2252 after 24 hrs by serial dilution method; format: functional; conditions: Rhodococcoides corynebacterioides, NCIM 2252, 24 h; method in brief: as §1
Proteus vulgaris [15] = test: Antimicrobial activity against Proteus vulgaris NCIM 2027 at 1000 ug/disk after 24 hrs by disk diffusion method; format: functional; conditions: NCIM 2027, 24 h, read-out: DIZ; method in brief: as §4
Penicillium chrysogenum = test: Antimicrobial activity against Penicillium chrysogenum NCIM 707 after 72 hrs by serial dilution method; format: functional; conditions: NCIM 707, 72 h; method in brief: as §2
Aliivibrio fischeri = test: Antimicrobial activity against Vibrio fischeri NCIM 2154 at 500 ug/disk after 24 hrs by disk diffusion method; format: functional; conditions: NCIM 2154, 24 h, read-out: DIZ; method in brief: as §5
Aspergillus fumigatus [16] = test: Antimicrobial activity against Aspergillus fumigatus NCIM 902 after 72 hrs by serial dilution method; format: functional; conditions: NCIM 902, 72 h; method in brief: as §2

Structure (SMILES) | MIC (Klebsiella aerogenes) | MIC (Trichoderma viride [1]) | MIC (Aspergillus niger [2]) | MIC (Salmonella typhimurium) | MIC (Staphylococcus) | diameter of the inhibition zone (DIZ) (Aspergillus fumigatus [3]) | zone of inhibition at 500 µg/disc (Aspergillus niger [4]) | MIC (Pseudomonas aeruginosa [5]) | zone of inhibition at 500 µg/disc (Trichoderma viride [6]) | zone of inhibition at 500 µg/disc (Lipomyces lipofer [7]) | MIC (Bacillus cereus [8]) | zone of inhibition at 500 µg/disc (Bacillus cereus [9]) | MIC (Proteus vulgaris [10]) | MIC (Bacillus subtilis) | zone of inhibition at 500 µg/disc (Aspergillus parasiticus) | zone of inhibition at 1000 µg/disc (Aspergillus niger [11]) | MIC (Lipomyces lipofer [13]) | MIC [14] | zone of inhibition at 1000 µg/disc (Proteus vulgaris [15]) | zone of inhibition at 500 µg/disc (Aliivibrio fischeri) | other results
CC1(C)CC(=O)C2=C(C1)Nc1c(ccc3ccccc13)C2c1ccc(O)cc1 (configuration not stated) | 31.2 µg/mL (≈ 84.4 µM) | 31.2 µg/mL (≈ 84.4 µM) | 62.5 µg/mL (≈ 169 µM) | 31.2 µg/mL (≈ 84.4 µM) | 125 µg/mL (≈ 338 µM) | inactive | 8 mm | 62.5 µg/mL (≈ 169 µM) | 10 mm | 7 mm | 31.2 µg/mL (≈ 84.4 µM) | 9 mm | 125 µg/mL (≈ 338 µM) | 62.5 µg/mL (≈ 169 µM) | 12 mm | 10 mm | 62.5 µg/mL (≈ 169 µM) | 62.5 µg/mL (≈ 169 µM) | 9 mm | 7 mm | zone of inhibition at 500 µg/disc (Pseudomonas aeruginosa [12]): 7 mm; MIC (Penicillium chrysogenum): 125 µg/mL (≈ 338 µM)
O=C1CCCC2=C1C(c1ccc(Cl)cc1)c1ccc3ccccc3c1N2 (configuration not stated) | 125 µg/mL (≈ 347 µM) | 125 µg/mL (≈ 347 µM) | 62.5 µg/mL (≈ 174 µM) | 62.5 µg/mL (≈ 174 µM) | 62.5 µg/mL (≈ 174 µM) |  | 8 mm | 62.5 µg/mL (≈ 174 µM) |  |  | 15.6 µg/mL (≈ 43.4 µM) | 10 mm | 125 µg/mL (≈ 347 µM) | 31.2 µg/mL (≈ 86.7 µM) | 10 mm | 8 mm | 125 µg/mL (≈ 347 µM) | 125 µg/mL (≈ 347 µM) | 9 mm | 8 mm | zone of inhibition at 500 µg/disc (Aspergillus fumigatus [3]; NCIM 902, 72 h, read-out: DIZ): 8 mm; diameter of the inhibition zone (DIZ) (Trichoderma viride [6]): inactive; diameter of the inhibition zone (DIZ) (Lipomyces lipofer [7]): inactive; MIC (Aspergillus fumigatus [16]): 62.5 µg/mL (≈ 174 µM); zone of inhibition at 500 µg/disc (Pseudomonas aeruginosa [12]): 7 mm; MIC (Penicillium chrysogenum): 125 µg/mL (≈ 347 µM)
O=C1CCCC2=C1C(c1ccc(O)cc1)c1ccc3ccccc3c1N2 (configuration not stated) | 62.5 µg/mL (≈ 183 µM) | 31.2 µg/mL (≈ 91.4 µM) | 62.5 µg/mL (≈ 183 µM) | 125 µg/mL (≈ 366 µM) | 62.5 µg/mL (≈ 183 µM) | inactive | 9 mm | 125 µg/mL (≈ 366 µM) | 10 mm | 10 mm |  |  | 125 µg/mL (≈ 366 µM) | 31.2 µg/mL (≈ 91.4 µM) | 12 mm | 9 mm | 62.5 µg/mL (≈ 183 µM) | 125 µg/mL (≈ 366 µM) | 9 mm | 7 mm | diameter of the inhibition zone (DIZ) (Bacillus cereus [9]): inactive; zone of inhibition at 500 µg/disc (Pseudomonas aeruginosa [12]): 7 mm; MIC (Penicillium chrysogenum): 125 µg/mL (≈ 366 µM)
O=C1CCCC2=C1C(c1cccc([N+](=O)[O-])c1)c1ccc3ccccc3c1N2 (configuration not stated) | 125 µg/mL (≈ 337 µM) | 62.5 µg/mL (≈ 169 µM) | 125 µg/mL (≈ 337 µM) | 62.5 µg/mL (≈ 169 µM) | 62.5 µg/mL (≈ 169 µM) | inactive | 7 mm |  | 9 mm | 8 mm | 62.5 µg/mL (≈ 169 µM) | 7 mm | 125 µg/mL (≈ 337 µM) | 31.2 µg/mL (≈ 84.2 µM) | 11 mm | 7 mm | 62.5 µg/mL (≈ 169 µM) | 125 µg/mL (≈ 337 µM) | 9 mm | 7 mm | MIC (Aspergillus fumigatus [16]): 125 µg/mL (≈ 337 µM); diameter of the inhibition zone (DIZ) (Pseudomonas aeruginosa [12]): inactive
